Test results as given in paper PMC9283735 (Clinical and Translational Science, 2022).
Like-named read-outs stand apart in the source and are kept apart here. *1 amine or outer side, *2 acyl side, *3 side chain or, on linkers, in order; H or OH if unused. Where a SMILES comes first, the peptide text is derived from it. Bridges are numbered along the chain shown (N, C = ends). [ ]: non-standard residue; d: D form. The star is where a group is joined. Orn(4R-OH,5R-OCH2CH2NMe3+) = C[N+](C)(C)CCO[C@@H](N[*:3])[C@H](O)C[C@H](N[*:1])C(=O)[*:2]; pTerphenylCO(4''-OnC5H11) = CCCCCOc1ccc(-c2ccc(-c3ccc(C(=O)*)cc3)cc2)cc1; hTyr(3S-OH,4S-OH) = N[C@H](C(=O)O)[C@H](O)[C@@H](O)c1ccc(O)cc1; Pro(3S-OH,4S-Me) = C[C@H]1CN[C@H](C(=O)O)[C@H]1O; Hyp = O=C(O)[C@@H]1C[C@@H](O)CN1

Columns and labels:
[1] = tested on: healthy adult subjects; experiment: Solicited local reactogenicity symptoms; assay type: in vivo, human; settings: 1 mg or 10 mg single s.c. dose
Outline: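 The injection site was evaluated from dosing to day 30: in-unit confinement for 7 days, then follow-up on days 14, 21 and 30 (±1 day). Solicited local symptoms were pain, tenderness, pruritus, ecchymosis, induration/swelling, erythema, nodule and ulceration, each graded mild (1), moderate (2) or severe (3). Subjects were randomized 3:1 to test compound or 5% dextrose placebo. Proportions carry Wilson-score 95% CIs.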

[2] = tested on: healthy adult subjects; assay type: in vivo, human
Outline: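 Unsolicited AEs (volunteered, not pre-specified) were recorded from dosing to final follow-up (day 30), graded 1–3, judged related or unrelated by the study physician, and coded with MedDRA 23.1. Clinical evaluation included ECGs, physical examinations and vital signs on select days. Laboratory tests covered hematology, coagulation, blood chemistry and dipstick urinalysis, run on samples taken after a fast of at least 8 h.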

[3] = Plasma pharmacokinetics after a single s.c. dose; assay type: in vivo, human; settings: 10 mg single s.c. dose, healthy adults; for AUC(0-t): AUC0-last; for AUC(0-t) / Tmax: N = 6; for Tmax: T max
Outline: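 Healthy adults aged 18–45 y were randomized 3:1 to a single s.c. injection of the test compound (100 mg/ml formulation with mannitol) or placebo (5% dextrose). Parameters came from noncompartmental analysis (Lambda Z: adjusted r² ≥0.90, span ≥2.0 half-lives, ≥2 points after Tmax).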

[4] = single i.v. doses of 50, 100, 200 and 400 mg, human plasma; cited from earlier work
[5] = rats; cited from earlier work
[6] = monkeys; cited from earlier work
[7] = cohort 1 (1 mg s.c.), of 3 who received rezafungin
[8] = cohort 2 (10 mg s.c.), of 6 who received rezafungin
[9] = human, plasma, sc, 10 mg, geometric mean, NCA
[10] = human, plasma, sc, 10 mg, median, NCA

CCCCCOc1ccc(-c2ccc(-c3ccc(C(=O)N[C@H]4C[C@@H](O)[C@@H](OCC[N+](C)(C)C)NC(=O)[C@@H]5[C@@H](O)[C@@H](C)CN5C(=O)[C@H]([C@@H](C)O)NC(=O)[C@H]([C@H](O)[C@@H](O)c5ccc(O)cc5)NC(=O)[C@@H]5C[C@@H](O)CN5C(=O)[C@H]([C@@H](C)O)NC4=O)cc3)cc2)cc1 [rezafungin] ({pTerphenylCO(4''-OnC5H11)}-[Orn(4R-OH,5R-OCH2CH2NMe3+)]T[Hyp][hTyr(3S-OH,4S-OH)]T[Pro(3S-OH,4S-Me)]; lactam 1-C)
intensity of solicited reactogenicity symptoms [1]: mild to moderate
severe bradycardia, subjects ([2]; cohort 1 (1 mg s.c.), asymptomatic, determined not rezafungin-related): single subject
sinus bradycardia (unsolicited AE), % of subjects [2, 7]: 67%
sinus bradycardia (unsolicited AE), subjects [2, 7]: 2
unsolicited AEs deemed related to rezafungin, number of subjects ([2]; cohort 2 (10 mg s.c.)): three
unsolicited AEs deemed related to rezafungin, number of AEs ([2]; cohort 2 (10 mg s.c.), all mild): Five
increased alanine aminotransferase (unsolicited AE), % of subjects [2, 8]: 33%
increased alanine aminotransferase (unsolicited AE), subjects [2, 8]: 2
exposure period [3]: ~1 month
t 1/2, geometric mean ([3]; plasma, NCA, geometric mean, N = 5): 186.2 h
AUC0-inf, maximum ([3]; plasma, NCA, maximum, N = 5): 53,200 ng*h/ml
CL/F, maximum ([3]; plasma, NCA, maximum, N = 5): 0.344 L/h
V z/F, maximum ([3]; plasma, NCA, maximum, N = 5): 95.6 L
t 1/2, maximum ([3]; plasma, NCA, maximum, N = 5): 219 h
CL/F, minimum ([3]; plasma, NCA, minimum, N = 5): 0.188 L/h
V z/F, minimum ([3]; plasma, NCA, minimum, N = 5): 38.0 L
t 1/2, minimum ([3]; plasma, NCA, minimum, N = 5): 140 h
AUC(0-t) [3, 9]: 32800 ng·h/mL
AUC(0-t) [3, 10]: 32000 ng·h/mL
CL/F ([3]; human, plasma, sc, 10 mg, CL/F (apparent clearance), mean, NCA, N = 5): 4.35 mL/min
CL/F ([3]; human, plasma, sc, 10 mg, CL/F, geometric mean, NCA, N = 5): 4.25 mL/min
CL/F ([3]; human, plasma, sc, 10 mg, CL/F, median, NCA, N = 5): 4.5 mL/min
Tmax [3, 9]: 112 h
Tmax ([3]; human, plasma, sc, 10 mg, mean, NCA): 120 h
Tmax [3, 10]: 144 h
half-life ([3]; human, plasma, sc, 10 mg, t 1/2, median, NCA, median, N = 5): 193 h
T max after start of infusion [4]: ~ 1 h
Total body clearance [4]: ~ 0.2 L/h
bioavailability of s.c. formulation [5]: ≤ 80%
bioavailability of s.c. formulation [6]: ≤ 80%
